In ChEMBL document CHEMBL3603771, “Synthesis, biological evaluation and docking study of maleimide derivatives bearing benzenesulfonamide as selective COX-2 inhibitors and anti-inflammatory agents” (Bioorg Med Chem, 2015):

Tests used:
[1] = molecular target: T1, Prostaglandin G/H synthase 1 (Ovis aries) (UniProt P05979); assay: Inhibition of ovine COX1 using arachidonic acid as substrate at 1 uM preincubated for 5 mins measured after 2 mins by colorimetric analysis
T1 sequence (whole entry): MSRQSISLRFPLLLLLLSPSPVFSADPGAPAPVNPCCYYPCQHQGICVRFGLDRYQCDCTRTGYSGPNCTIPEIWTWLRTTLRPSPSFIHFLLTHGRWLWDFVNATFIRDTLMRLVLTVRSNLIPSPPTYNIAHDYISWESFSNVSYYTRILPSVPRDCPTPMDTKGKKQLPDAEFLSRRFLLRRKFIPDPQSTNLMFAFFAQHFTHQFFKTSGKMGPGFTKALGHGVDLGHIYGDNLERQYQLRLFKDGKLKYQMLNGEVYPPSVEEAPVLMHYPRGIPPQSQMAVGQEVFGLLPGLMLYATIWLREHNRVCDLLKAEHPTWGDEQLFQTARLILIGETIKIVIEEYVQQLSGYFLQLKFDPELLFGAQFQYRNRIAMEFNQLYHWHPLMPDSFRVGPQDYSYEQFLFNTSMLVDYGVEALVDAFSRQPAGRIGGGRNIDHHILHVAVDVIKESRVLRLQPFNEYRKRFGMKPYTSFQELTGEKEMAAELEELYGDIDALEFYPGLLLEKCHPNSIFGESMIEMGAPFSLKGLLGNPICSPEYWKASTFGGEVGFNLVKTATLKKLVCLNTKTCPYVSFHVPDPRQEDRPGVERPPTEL
Summary of the method: (§1)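 Ovine COX-1 or human recombinant COX-2 in 0.1 M Tris-HCl pH 8 with heme, preincubated with compound (DMSO stock) 5 min at 25°C. TMPD and arachidonic acid then added, 2 min at 25°C. Peroxidase activity read as oxidized TMPD at 590 nm. Selectivity index taken as COX-2/COX-1.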

[2] = Selectivity index, ratio of inhibition of human recombinant COX2 to inhibition of ovine COX1
Summary of the method: as §1, with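 “nm. Compounds tested at 1 μM; % inhibition is the mean of two determinations.” for “nm.”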

[3] = molecular target: T2, Prostaglandin G/H synthase 2 (Homo sapiens) (UniProt P35354); settings: at 1 µM;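 note: recombinant enzyme with arachidonic acid substrate, compound preincubated 5 min, colorimetric read-out taken 2 min after reaction start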
T2 sequence (whole entry): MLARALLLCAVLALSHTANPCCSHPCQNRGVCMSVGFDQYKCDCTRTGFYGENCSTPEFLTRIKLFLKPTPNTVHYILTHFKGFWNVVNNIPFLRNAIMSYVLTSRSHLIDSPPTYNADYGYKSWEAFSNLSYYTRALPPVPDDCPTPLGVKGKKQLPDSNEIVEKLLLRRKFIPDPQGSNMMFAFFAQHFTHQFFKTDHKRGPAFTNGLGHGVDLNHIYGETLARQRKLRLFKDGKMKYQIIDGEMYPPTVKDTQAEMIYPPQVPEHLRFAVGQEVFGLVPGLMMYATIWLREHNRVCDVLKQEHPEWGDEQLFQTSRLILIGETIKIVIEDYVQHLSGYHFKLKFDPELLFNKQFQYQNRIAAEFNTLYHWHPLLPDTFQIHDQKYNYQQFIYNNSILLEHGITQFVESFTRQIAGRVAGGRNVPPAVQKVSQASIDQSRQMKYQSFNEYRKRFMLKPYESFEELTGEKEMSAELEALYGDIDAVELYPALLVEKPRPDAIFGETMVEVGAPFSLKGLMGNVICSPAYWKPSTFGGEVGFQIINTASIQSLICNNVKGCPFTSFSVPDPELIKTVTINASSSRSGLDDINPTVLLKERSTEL

Rattus norvegicus [4] = assay: Toxicity in Wistar albino rat assessed as ulcer index at 20 mg/kg, po qd for 3 days measured after 6 hrs of last dose; format: organism-based; settings: in vivo
Summary of the method: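 Male albino rats, 150-200 g, fasted 12 h with water ad libitum. Dosed orally at 20 mg/kg/day once daily for 3 days; controls received 7% gum acacia vehicle. Killed by ether overdose 6 h after the last dose. Stomachs opened along the greater curvature and scored for ulcers. Ulcer index by the Robert method from % incidence/10, mean ulcer number per stomach and severity score.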

Rattus norvegicus [5] = assay: Antiinflammatory activity in Wistar albino rat assessed as inhibition of carrageenan-induced hind paw edema at 20 mg/kg, po after 1 hr by plethysmometer; format: functional
Summary of the method: (§2)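 Adult male Wistar albino rats, 150-200 g, fasted 24 h, six per group. Compounds at 20 mg/kg suspended in 1% CMC in water (10 mL/kg) given orally; vehicle-only controls. Carrageenan in normal saline injected into the plantar surface of the right hind paw 30 min after dosing.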

Rattus norvegicus [6] = assay: Antiinflammatory activity in Wistar albino rat assessed as inhibition of carrageenan-induced hind paw edema at 20 mg/kg, po after 3 hrs by plethysmometer; format: functional; summary of the method: as §2
Rattus norvegicus [7] = assay: Antiinflammatory activity in Wistar albino rat assessed as inhibition of carrageenan-induced hind paw edema at 20 mg/kg, po after 5 hrs by plethysmometer; format: functional; summary of the method: as §2

SMILES	inhibition [1] [%]	Selectivity Index [2]	inhibition [3] [%]	UI (Rattus norvegicus [4])	inhibition in vivo at 20 mg/kg (Rattus norvegicus [5]) [%]	inhibition in vivo at 20 mg/kg (Rattus norvegicus [6]) [%]	inhibition in vivo at 20 mg/kg (Rattus norvegicus [7]) [%]
Cc1ccccc1NC1=C(Cl)C(=O)N(c2ccc(S(N)(=O)=O)cc2)C1=O	6.25	1.62	10.1	–	–	–	–
Cc1ccc(-c2cc(C(F)(F)F)nn2-c2ccc(S(N)(=O)=O)cc2)cc1 [CELECOXIB]	–	–	–	11.9	92.2	100	100
NS(=O)(=O)c1ccc(N2C(=O)C(Cl)=C(Nc3cccc(F)c3)C2=O)cc1	0.89	55.4	49.3	8.3	79.8	81	82.6
NS(=O)(=O)c1ccc(N2C(=O)C(Cl)=C(Nc3ccc(F)cc3)C2=O)cc1	1.33	20.8	27.6	–	–	–	–
NS(=O)(=O)c1ccc(N2C(=O)C(Cl)=C(Nc3ccc([N+](=O)[O-])cc3)C2=O)cc1	0.89	19.1	17.1	–	–	–	–
NS(=O)(=O)c1ccc(N2C(=O)C(Cl)=C(Nc3ccc(Cl)c(Cl)c3)C2=O)cc1	8.03	3.78	30.4	–	–	–	–
NS(=O)(=O)c1ccc(N2C(=O)C(Cl)=C(Cl)C2=O)cc1	12.1	0.611	7.37	–	–	–	–
NS(=O)(=O)c1ccc(N2C(=O)C(Cl)=C(Nc3ccccc3)C2=O)cc1	0.89	44.5	39.6	–	35.4	56.8	62.1
NS(=O)(=O)c1ccc(N2C(=O)C(Cl)=C(Nc3cccc(Cl)c3Cl)C2=O)cc1	4.01	6.78	27.2	–	–	–	–
Cc1ccc(NC2=C(Cl)C(=O)N(c3ccc(S(N)(=O)=O)cc3)C2=O)c(C)c1	5.35	2.57	13.8	–	–	–	–
Cc1cc(C)cc(NC2=C(Cl)C(=O)N(c3ccc(S(N)(=O)=O)cc3)C2=O)c1	0.44	15.7	6.91	–	–	–	–
NS(=O)(=O)c1ccc(N2C(=O)C(Cl)=C(N3CCCCC3)C2=O)cc1	0.44	14.7	6.45	–	–	–	–
NS(=O)(=O)c1ccc(N2C(=O)C(Cl)=C(Nc3ccccc3F)C2=O)cc1	0.89	44.5	39.6	–	69.2	71	74.9
COc1ccc(NC2=C(Cl)C(=O)N(c3ccc(S(N)(=O)=O)cc3)C2=O)cc1	0.89	11.9	10.6	–	–	–	–
COc1cccc(NC2=C(Cl)C(=O)N(c3ccc(S(N)(=O)=O)cc3)C2=O)c1	0.89	49.7	44.2	–	73	71.5	77.3
NS(=O)(=O)c1ccc(N2C(=O)C(Cl)=C(Nc3ccc(C(F)(F)F)cc3)C2=O)cc1	4.01	6.78	27.2	–	–	–	–
COc1ccccc1NC1=C(Cl)C(=O)N(c2ccc(S(N)(=O)=O)cc2)C1=O	7.14	2.19	15.7	–	–	–	–
Nc1ccccc1NC1=C(Cl)C(=O)N(c2ccc(S(N)(=O)=O)cc2)C1=O	1.78	12.9	23	–	–	–	–
NS(=O)(=O)c1ccc(N2C(=O)C(Cl)=C(Nc3ccc(Cl)cc3)C2=O)cc1	9.37	2.6	24.4	–	–	–	–
NS(=O)(=O)c1ccc(N2C(=O)C(Cl)=C(Nc3cccc(Cl)c3)C2=O)cc1	0.89	47.6	42.4	–	69.1	70.4	72.1
